Activity calls are given as the source filed them. No cut-off for these calls is given here.
Key:
[1] = test system: Mus musculus; assay: Anticonvulsant activity in mouse assessed as protection against subcutaneous pentylenetetrazole-induced seizures at 100 mg/kg, ip after 4 hrs; type: functional, organism-based; parameters: dose 100 mg/kg
[2] = Octanol-phosphate buffer partition coefficient, log P of the compound; type: physicochemical
Method in brief: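 Octanol and phosphate buffer partition run at room temperature (29 °C). After separation, the phases are membrane-filtered and drug in the aqueous phase is measured by UV. PC = (Ct − Ca)/Ca, where Ct is total drug concentration and Ca is aqueous-phase concentration.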

[3] = test system: Mus musculus; assay: Neurotoxicity in mouse assessed as minimum motor impairment at 100 mg/kg, ip after 0.5 hrs by rotarod test; type: toxicity, organism-based; parameters: dose 100 mg/kg, route intraperitoneal; details: in vivo
Method in brief: (§1)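 Rotorod test for minimal motor impairment in mice given 30, 100 or 300 mg/kg i.p. at 0.01 mL/g, using sets of one, three and one animals, at 0.5 h and 4.0 h. Animals are observed at each dose and time. Score is N/F, the number showing toxicity over the number tested.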

[4] = test system: Mus musculus; assay: Anticonvulsant activity in mouse assessed as protection against subcutaneous pentylenetetrazole-induced seizures at 300 mg/kg, ip after 0.5 hrs; type: functional, organism-based; parameters: dose 300 mg/kg
[5] = test system: Mus musculus; assay: Anticonvulsant activity in mouse assessed as protection against subcutaneous pentylenetetrazole-induced seizures at 100 mg/kg, ip after 0.5 hrs; type: functional, organism-based; parameters: dose 100 mg/kg
[6] = test system: Mus musculus; assay: Anticonvulsant activity in mouse assessed as protection against subcutaneous pentylenetetrazole-induced seizures at 30 mg/kg, ip after 4 hrs; type: functional, organism-based; parameters: dose 30 mg/kg
[7] = test system: Mus musculus; assay: Neurotoxicity in mouse assessed as electrically-induced clonic seizures at 100 mg/kg, ip after 1 hr by rotarod test; type: toxicity, organism-based; parameters: dose 100 mg/kg, route intraperitoneal; details: in vivo
Method in brief: (§2)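 Rotorod toxicity in mice given 100 mg/kg i.p., four per time point, alongside the 6 Hz test. The endpoint is inability to maintain balance on the rotorod. Score is N/F, the number of animals showing toxicity over the number tested.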

[8] = test system: Mus musculus; assay: Neurotoxicity in mouse assessed as minimum motor impairment at 30 mg/kg, ip after 0.5 hrs by rotarod test; type: toxicity, organism-based; parameters: dose 30 mg/kg, route intraperitoneal; details: in vivo; method in brief: as §1
[9] = test system: Mus musculus; assay: Neurotoxicity in mouse assessed as minimum motor impairment at 30 mg/kg, ip after 4 hrs by rotarod test; type: toxicity, organism-based; parameters: dose 30 mg/kg, route intraperitoneal; details: in vivo; method in brief: as §1
[10] = test system: Mus musculus; assay: Anticonvulsant activity in mouse assessed as protection against electrically-induced seizure at 100 mg/kg, ip after 0.25 hrs by 6Hz psychomotor seizure test; type: functional, organism-based; parameters: dose 100 mg/kg
Method in brief: (§3)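 Mice pretreated by i.p. injection at 100 mg/kg, then challenged through corneal electrodes at 6 Hz, 32 mA for 3 s, which elicits a psychomotor seizure in 97% of animals. Four mice per time point. Score is N/F, the number of animals protected over the number tested. Testing run under the NINDS Anticonvulsant Screening Program.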

[11] = test system: Mus musculus; assay: Anticonvulsant activity in mouse assessed as protection against maximal electroshock-induced seizures at 300 mg/kg, ip after 4 hrs; type: functional, organism-based; parameters: dose 300 mg/kg
Method in brief: (§4)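 Mouse Test 1: i.p. dosing at 0.01 mL/g. Sets of one, three and one animals receive 30, 100 and 300 mg/kg respectively, each tested at 0.5 h and 4.0 h. Score is N/F, the number of animals protected over the number tested. Screening performed by NINDS following the ADD program protocol.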

[12] = test system: Mus musculus; assay: Anticonvulsant activity in mouse assessed as protection against maximal electroshock-induced seizures at 30 mg/kg, ip after 0.5 hrs; type: functional, organism-based; parameters: dose 30 mg/kg; method in brief: as §4
[13] = test system: Mus musculus; assay: Anticonvulsant activity in mouse assessed as protection against subcutaneous pentylenetetrazole-induced seizures at 30 mg/kg, ip after 0.5 hrs; type: functional, organism-based; parameters: dose 30 mg/kg
[14] = test system: Mus musculus; assay: Neurotoxicity in mouse assessed as electrically-induced clonic seizures at 100 mg/kg, ip after 0.5 hrs by rotarod test; type: toxicity, organism-based; parameters: dose 100 mg/kg, route intraperitoneal; details: in vivo; method in brief: as §2
[15] = test system: Mus musculus; assay: Anticonvulsant activity in mouse assessed as protection against maximal electroshock-induced seizures at 100 mg/kg, ip after 4 hrs; type: functional, organism-based; parameters: dose 100 mg/kg; method in brief: as §4
[16] = test system: Mus musculus; assay: Anticonvulsant activity in mouse assessed as protection against maximal electroshock-induced seizures at 30 mg/kg, ip after 4 hrs; type: functional, organism-based; parameters: dose 30 mg/kg; method in brief: as §4
[17] = test system: Mus musculus; assay: Anticonvulsant activity in mouse assessed as protection against maximal electroshock-induced seizures at 100 mg/kg, ip after 0.5 hrs; type: functional, organism-based; parameters: dose 100 mg/kg; method in brief: as §4
[18] = test system: Mus musculus; assay: Anticonvulsant activity in mouse assessed as protection against electrically-induced seizure at 100 mg/kg, ip after 1 hr by 6Hz psychomotor seizure test; type: functional, organism-based; parameters: dose 100 mg/kg; method in brief: as §3
[19] = test system: Mus musculus; assay: Anticonvulsant activity in mouse assessed as protection against subcutaneous pentylenetetrazole-induced seizures at 300 mg/kg, ip after 4 hrs; type: functional, organism-based; parameters: dose 300 mg/kg
[20] = test system: Mus musculus; assay: Neurotoxicity in mouse assessed as electrically-induced clonic seizures at 100 mg/kg, ip after 0.25 hrs by rotarod test; type: toxicity, organism-based; parameters: dose 100 mg/kg, route intraperitoneal; details: in vivo; method in brief: as §2
[21] = test system: Mus musculus; assay: Anticonvulsant activity in mouse assessed as protection against maximal electroshock-induced seizures at 300 mg/kg, ip after 0.5 hrs; type: functional, organism-based; parameters: dose 300 mg/kg; method in brief: as §4
[22] = test system: Mus musculus; assay: Anticonvulsant activity in mouse assessed as protection against electrically-induced seizure at 100 mg/kg, ip after 2 hrs by 6Hz psychomotor seizure test; type: functional, organism-based; parameters: dose 100 mg/kg; method in brief: as §3
[23] = test system: Mus musculus; assay: Neurotoxicity in mouse assessed as electrically-induced clonic seizures at 100 mg/kg, ip after 4 hrs by rotarod test; type: toxicity, organism-based; parameters: dose 100 mg/kg, route intraperitoneal; details: in vivo; method in brief: as §2
[24] = test system: Mus musculus; assay: Anticonvulsant activity in mouse assessed as protection against electrically-induced seizure at 100 mg/kg, ip after 0.5 hrs by 6Hz psychomotor seizure test; type: functional, organism-based; parameters: dose 100 mg/kg; method in brief: as §3
[25] = test system: Mus musculus; assay: Neurotoxicity in mouse assessed as minimum motor impairment at 100 mg/kg, ip after 4 hrs by rotarod test; type: toxicity, organism-based; parameters: dose 100 mg/kg, route intraperitoneal; details: in vivo; method in brief: as §1
[26] = test system: Mus musculus; assay: Anticonvulsant activity in mouse assessed as protection against electrically-induced seizure at 100 mg/kg, ip after 4 hrs by 6Hz psychomotor seizure test; type: functional, organism-based; parameters: dose 100 mg/kg; method in brief: as §3
[27] = test system: Mus musculus; assay: Neurotoxicity in mouse assessed as minimum motor impairment at 300 mg/kg, ip after 0.5 hrs by rotarod test; type: toxicity, organism-based; parameters: dose 300 mg/kg, route intraperitoneal; details: in vivo; method in brief: as §1
[28] = test system: Mus musculus; assay: Neurotoxicity in mouse assessed as minimum motor impairment at 300 mg/kg, ip after 4 hrs by rotarod test; type: toxicity, organism-based; parameters: dose 300 mg/kg, route intraperitoneal; details: in vivo; method in brief: as §1
[29] = test system: Mus musculus; assay: Neurotoxicity in mouse assessed as electrically-induced clonic seizures at 100 mg/kg, ip after 2 hrs by rotarod test; type: toxicity, organism-based; parameters: dose 100 mg/kg, route intraperitoneal; details: in vivo; method in brief: as §2

For `COc1ccc(NC(=S)NC(=O)Nc2ccc3c(c2)C(=O)C(=O)N3Cc2ccccc2)cc1`, the Activity [1] was “inactive”, the logP [2] was 2.39 and the Activity [3] was “Non-toxic”. For the same compound, the Activity [4] was “Active”, the Activity [5] was “inactive” and the Activity [6] was “inactive”. The Activity [7] was “Non-toxic”, the Activity [8] was “Non-toxic” and the Activity [9] was “Non-toxic”. For the same compound, the Activity [10] was “Active”, the Activity [11] was “Active” and the Activity [12] was “inactive”. For the same compound, the Activity [13] was “inactive”, the Activity [14] was “Non-toxic” and the Activity [15] was “inactive”. For the same compound, the Activity [16] was “inactive”, the Activity [17] was “inactive” and the Activity [18] was “inactive”. For the same compound, the Activity [19] was “inactive”, the Activity [20] was “Non-toxic” and the Activity [21] was “Active”. The Activity [22] was “inactive”, the Activity [23] was “Non-toxic” and the Activity [24] was “Active”. The Activity [25] was “Non-toxic”, the Activity [26] was “inactive” and the Activity [27] was “Non-toxic”. For the same compound, the Activity [28] was “Non-toxic” and the Activity [29] was “Non-toxic”.
For `O=C(NC(=S)Nc1ccccc1)Nc1ccc2c(c1)C(=O)C(=O)N2Cc1ccccc1Cl`, the Activity [1] was “inactive”, the logP [2] was 3.18 and the Activity [3] was “Non-toxic”. For the same compound, the Activity [4] was “Active”, the Activity [5] was “inactive” and the Activity [6] was “inactive”. The Activity [7] was “Non-toxic”, the Activity [8] was “Non-toxic” and the Activity [9] was “Non-toxic”. For the same compound, the Activity [10] was “Active”, the Activity [12] was “inactive” and the Activity [13] was “inactive”. For the same compound, the Activity [14] was “Non-toxic”, the Activity [15] was “Active” and the Activity [16] was “inactive”. The Activity [17] was “inactive”, the Activity [18] was “Active” and the Activity [19] was “inactive”. The Activity [20] was “Non-toxic”, the Activity [21] was “Active” and the Activity [22] was “inactive”. For the same compound, the Activity [23] was “Non-toxic”, the Activity [24] was “Active” and the Activity [25] was “Non-toxic”. For the same compound, the Activity [26] was “inactive”, the Activity [27] was “Non-toxic” and the Activity [28] was “Non-toxic”. The Activity [29] was “Non-toxic”.

Reference: ChEMBL document CHEMBL1781919, “Synthesis and anticonvulsant properties of 1-(amino-N-arylmethanethio)-3-(1-substituted benzyl-2, 3-dioxoindolin-5-yl) urea derivatives” (Eur J Med Chem, 2011)
